Assay results pooled from the literature.
Protocols differ between the studies behind these lines. Converted amounts (≈) assume the structure as drawn.

C[C@@H](O)[C@H]1C(=O)N2C(C(=O)O)=C(SCCN=CN)C[C@H]12 — MIC (Acinetobacter baumannii; microbial growth, broth dilution; ATCC19606): 1 µg/mL (≈ 3.34 µM)
O=C1C(=Nc2ccccc2Br)c2ccccc2N1Cc1ccccc1 — IC50 (B16; cell growth or viability, MTT; 48 h): 0.5 µM
O=C1OC[C@H]2OC(O)[C@H](O)[C@@H](O)[C@@H]2OC(=O)c2cc(O)c(O)c(O)c2-c2c(O)c(O)c3oc(=O)c4c(c(O)c(O)c5oc(=O)c2c3c54)-c2c1cc(O)c(O)c2O (mixture of isomers) — MIC (Streptococcus gordonii; microbial growth, broth dilution; 24 h): 200 µg/mL
CN(C)[C@@H]1C(O)=C(C(N)=O)C(=O)[C@@]2(O)C(O)=C3C(=O)c4c(O)cccc4[C@@](C)(O)[C@H]3C[C@@H]12 — MIC (Acinetobacter baumannii; microbial growth, broth dilution; ATCCBAA1605): > 64 µg/mL
Cc1n[nH]c2ccc3nc(-c4ccc(C(=O)NCCN(C)C)cc4)c4c(c3c12)CCCC4 — GI50 (G-361; cell growth or viability; 72 h): 3.49 µM
CC(C)c1cccc(C(C)C)c1N=C1C(=O)N(Cc2cccc(Cl)c2)c2ccccc21 — IC50 (B16; cell growth or viability, MTT; 48 h): 40.9 µM
CCCCCCC#Cc1cncc(-c2nnc(SCc3ccc(Cl)cc3)n2CCCN)c1 — MIC (Acinetobacter baumannii; microbial growth, broth dilution; ATCC17978): 16 µg/mL (≈ 34.2 µM)
CCC(C(=O)N1C(=O)C(=Nc2ccc(Cl)cc2Br)c2ccccc21)c1ccccc1 (centres unmarked) — IC50 (B16; cell growth or viability, MTT; 48 h): 27.1 µM
O=C1O[C@H]2[C@@H]3OC(=O)c4cc(O)c(O)c(O)c4-c4c(O)c(O)c5oc(=O)c6c(c(O)c(O)c7oc(=O)c4c5c76)-c4c(cc(O)c(O)c4O)C(=O)OC[C@H]3OC(O)[C@@H]2OC(=O)c2cc(O)c(O)c(O)c2-c2c1cc(O)c(O)c2O (mixture of isomers) — MBC (Streptococcus gordonii; microbial killing, broth dilution): 400 µg/mL
CO/N=C(\C(=O)N[C@@H]1C(=O)N2C(C(=O)O)=CCS[C@H]12)c1csc(N)n1 — MIC (Acinetobacter baumannii; microbial growth, broth dilution; ATCC19606): 16 µg/mL (≈ 41.7 µM)
FC(F)(F)c1ccc(-c2cc(CNc3cccc4cccnc34)on2)cc1 — IC50 (Z-138; cell growth or viability, MTS; 72 h): 85.9 µM
C[C@@H]1O[C@@H](OC[C@H]2O[C@@H](Oc3c(-c4ccc(O)c(O)c4)oc4cc(O)cc(O)c4c3=O)[C@H](O)[C@@H](O)[C@@H]2O)[C@H](O)[C@H](O)[C@H]1O — MBC (Streptococcus gordonii; microbial killing, broth dilution): 400 µg/mL
O=C1C(=Nc2ccc(Cl)cc2)c2ccccc2N1Cc1ccc(Br)cc1 — IC50 (B16; cell growth or viability, MTT; 48 h): 14.1 µM
CNC(C)C1CCC(N)C(OC2C(N)CC(N)C(OC3OCC(C)(O)C(NC)C3O)C2O)O1 (centres unmarked) — MBC (Acinetobacter baumannii; microbial killing, broth dilution; ATCC19606; 24 h): 32 mM
CC(C)(C)c1cc(NC(=O)Nc2ccc(-c3cn4c(n3)sc3cc(OCCN5CCOCC5)ccc34)cc2)no1 — GI50 (G-361; cell growth or viability; 72 h): > 10 µM
Cc1cccc(N=C2C(=O)Nc3ccccc32)c1 — IC50 (B16; cell growth or viability, MTT; 48 h): 51.9 µM
C[C@H]1[C@H](NC(=O)/C(=N\OC(C)(C)C(=O)O)c2csc(N)n2)C(=O)N1S(=O)(=O)O — MIC (Acinetobacter baumannii; microbial growth, broth dilution; ATCC19606): 16 µg/mL (≈ 36.7 µM)
Oc1cc(O)c2c(c1)O[C@H](c1cc(O)c(O)c(O)c1)[C@@H](O)C2 — inhibition zone (Streptococcus gordonii; microbial growth, disc diffusion; 500 µg/disc): 11.6 mm
CN(C)CCNC(=O)c1ccc(-c2nc3ccc4[nH]ncc4c3c3c2CCCC3)cc1 — GI50 (G-361; cell growth or viability; 72 h): 3.5 µM
O=C1Nc2ccccc2C1=Nc1ccc(Cl)cc1 — IC50 (B16; cell growth or viability, MTT; 48 h): 32.6 µM
CC1(C)S[C@@H]2[C@H](NC(=O)[C@H](N)c3ccc(O)cc3)C(=O)N2[C@H]1C(=O)O — MIC (Acinetobacter baumannii; microbial growth, broth dilution; ATCC19606): > 64 µg/mL
O=C1C(=Nc2ccccc2I)c2ccccc2N1Cc1ccc([N+](=O)[O-])cc1 — IC50 (B16; cell growth or viability, MTT; 48 h): 0.27 µM
O=C(O[C@@H]1O[C@@H]2COC(=O)c3cc(O)c(O)c(O)c3-c3c(cc(O)c(O)c3O)C(=O)O[C@H]([C@H]1O)[C@@H]2O)c1cc(O)c(O)c(O)c1 — MBC (Streptococcus gordonii; microbial killing, broth dilution): 800 µg/mL
Cc1cccc(N=C2C(=O)N(Cc3ccccc3)c3ccccc32)c1 — IC50 (B16; cell growth or viability, MTT; 48 h): 1.07 µM
CC[C@H]1OC(=O)[C@H](C)[C@@H](O[C@H]2C[C@@](C)(OC)[C@@H](O)[C@H](C)O2)[C@H](C)[C@@H](O[C@@H]2O[C@H](C)C[C@H](N(C)C)[C@H]2O)[C@](C)(O)C[C@@H](C)CN(C)[C@H](C)[C@@H](O)[C@]1(C)O — MIC (Acinetobacter baumannii; microbial growth, broth dilution; ATCC19606): 1 µg/mL (≈ 1.34 µM)
O=c1oc2c(O)c(O)cc3c(=O)oc4c(O)c(O)cc1c4c23 — inhibition zone (Streptococcus gordonii; microbial growth, disc diffusion; 500 µg/disc): 16 mm
